# Values joined by “and” are separate entries in the source; they are usually repeats but may differ in a detail not shown here. Equal values may be shown once. “Also recorded” adds a separate entry of the source.
# Experiments:
# [1] = target: T1, SyoA (Amycolatopsis thermoflava, UniProt A0AAX7FLX8); assay: In vitro H2O2-driven; format: biochemical, Amycolatopsis thermoflava N1165; conditions: 1 µM SyoA; for concentration of demethylated aromatic product (individual replicates): 10 mM H2O2, 0.5 mM syringol; for concentration of demethylated aromatic product (individual replicates) / concentration of demethylated aromatic product (mean of 3 replicates): 0.5 mM syringaldehyde or 2 mM 4-methylsyringol, 30 °C, 60 min; for total turnover number (TTN): 10 mM H2O2, 60 min; for concentration of demethylated aromatic product (mean of 3 replicates): 50 mM Tris pH 7.5, 10 mM H2O2, 0.5 mM syringol
# T1 sequence (A0AAX7FLX8 1-412): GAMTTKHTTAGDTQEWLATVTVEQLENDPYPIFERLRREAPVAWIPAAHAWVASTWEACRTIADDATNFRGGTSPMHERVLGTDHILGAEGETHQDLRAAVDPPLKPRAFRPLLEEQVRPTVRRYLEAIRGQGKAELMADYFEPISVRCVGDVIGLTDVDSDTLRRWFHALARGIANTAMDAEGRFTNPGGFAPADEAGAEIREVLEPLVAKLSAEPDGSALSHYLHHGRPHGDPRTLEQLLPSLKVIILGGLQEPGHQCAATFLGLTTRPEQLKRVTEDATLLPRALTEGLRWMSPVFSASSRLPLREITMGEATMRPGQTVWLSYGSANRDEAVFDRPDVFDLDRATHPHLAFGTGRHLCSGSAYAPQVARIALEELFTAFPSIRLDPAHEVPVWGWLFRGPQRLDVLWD
# How it was run: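 SyoA expressed in E. coli BL21(DE3) and purified by Ni affinity then anion exchange. Enzyme at 1 µM in 50 mM Tris pH 7.5 with 0.5–2 mM test compound (from DMSO stock), preincubated 2 min at 30 °C. Started with 10 mM H2O2 and run 60 min at 30 °C, then quenched with catalase; triplicate. Products quantified by C18 HPLC (20–95% MeCN/0.1% TFA, 254 nm) against internal-standard calibration (20–500 µM), or by GC-MS after ethyl acetate extraction.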
# [2] = tested on: GcoA mutants (GcoAEE, GcoAQT, GcoAET); assay: In vitro H2O2-driven O-demethylation by I-helix mutants, HPLC; format: biochemical, Amycolatopsis thermoflava; conditions: mutation of Gln248 and/or Glu249, 20 mM H2O2
# How it was run: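 GcoA mutants carried N-terminal His6-TEV tags, were expressed in E. coli BL21(DE3) and purified by Ni affinity. Reactions used 1 µM enzyme in 50 mM Tris pH 7.5 with 0.5–2 mM test compound, preincubated 2 min at 30 °C. Started with 20 mM H2O2 and run 60 min at 30 °C, then catalase-quenched; triplicate. Products quantified by C18 HPLC at 254 nm against calibration curves.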
# [3] = tested on: GcoA mutants (GcoAEE, GcoAQT, GcoAET) with GcoB; assay: In vitro NADH/O2-driven; format: biochemical, Amycolatopsis thermoflava
# How it was run: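 GcoA mutants at 0.5 µM with 1 µM GcoB and 100 µg/mL catalase in oxygenated 50 mM Tris pH 7.5 at 30 °C. About 320 µM NADH added first to record background oxidation. Started with 1 mM test compound; A340 followed for about 10 min, then left about 1 h at room temperature. No-P450 controls included. Products analysed by C18 HPLC at 254 nm.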
# [4] = tested on: GcoA mutants (GcoAEE, GcoAQT, GcoAET); assay: UV-Vis substrate binding analysis of I-helix mutants; parameters: species or system Amycolatopsis thermoflava
# [5] = target: T1, SyoA; assay: Substrate binding affinity; parameters: species or system Amycolatopsis thermoflava N1165; conditions: 50 mM potassium phosphate pH 7.4, n = 3, hyperbolic fit
# How it was run: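 SyoA at about 2–8 µM in 50 mM potassium phosphate pH 7.4 titrated with test compound from 1, 10 or 100 mM DMSO stocks (at most 10 µL per stock). Difference spectra recorded from 300–600 nm until no further shift. Peak-to-trough ΔA taken at 390−419, 500−419 or 500−570 nm depending on ligand, then fitted to a hyperbolic equation for KD; triplicate titrations.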
# [6] = tested on: SyoA/SyoB; assay: In vitro NADH/O2-driven; format: biochemical, Amycolatopsis thermoflava N1165; conditions: ~320 μM NADH; for O-demethylation by reconstituted SyoA/SyoB monooxygenase system: 1 μM SyoA, 1 μM SyoB, 1 mM substrate, 30 °C
# How it was run: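 Reconstituted system of 1 µM SyoA, 1 µM His-tagged SyoB and 100 µg/mL catalase in oxygenated 50 mM Tris pH 7.5 at 30 °C. Background NADH (about 320 µM) oxidation recorded first. Started with 1 mM test compound from DMSO stock; A340 (ε 6.22 mM−1 cm−1) monitored about 10 min, then about 1 h at room temperature for full NADH use. No-P450 controls included. Products analysed by HPLC.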
# [7] = target: T1, SyoA; assay: UV-Vis spin-state shift / substrate binding analysis; parameters: species or system Amycolatopsis thermoflava N1165; conditions: ligand titrated until Soret band stopped shifting
# How it was run: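 SyoA at about 3 µM in 50 mM Tris pH 7.5 received test compound in 1 µL aliquots from 100 mM DMSO stock. Spectra recorded from 600–250 nm until no further shift. Spin-state change read from the Soret band (417 nm) or the Q-bands (568 and 535 nm).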
# [8] = tested on: SyoA mutants (SyoAEE, SyoAQT, SyoAET); assay: In vitro H2O2-driven O-demethylation by I-helix mutants, HPLC; format: biochemical, Amycolatopsis thermoflava N1165; conditions: mutation of Gln252 and/or Glu253
# How it was run: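 SyoA I-helix mutants expressed in E. coli BL21(DE3) and purified by Ni affinity only. Enzyme at 1 µM in 50 mM Tris pH 7.5 with 0.5–2 mM test compound, preincubated 2 min at 30 °C. Started with 10 mM H2O2 and run 60 min at 30 °C, then catalase-quenched; triplicate. Products quantified by C18 HPLC at 254 nm with internal standard and product calibration curves.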
# [9] = tested on: SyoA mutants (SyoAEE, SyoAQT, SyoAET); assay: UV-Vis substrate binding analysis of I-helix mutants; parameters: species or system Amycolatopsis thermoflava N1165
SMILES,concentration of demethylated aromatic product (individual replicates) [1],Kd [5] [µM],O-demethylation by reconstituted SyoA/SyoB monooxygenase system [6],total turnover number (TTN) [1],concentration of demethylated aromatic product (mean of 3 replicates) [1] [µM],other results
"COc1cccc(O)c1O [1b, 3-methoxycatechol]",155 µM and 125 µM and 146 µM,–,–,–,–,–
"COc1cc(C)cc(O)c1O [2a, 3-methoxy-5-methylbenzene-1,2-diol]",802 µM and 822 µM and 762 µM,–,–,–,–,–
"COc1cc(C=O)cc(O)c1O [3a, 5-hydroxyvanillin]",332 µM and 314 µM and 279 µM,–,–,–,–,–
COc1ccccc1O [guaiacol],–,–,–,–,–,hydrogen peroxide driven O-demethylation by mutants compared to wild type [2]: loss of peroxygenase activity; monooxygenase activity compared to wild type ([3]; GcoAEE): significant reduction in the monooxygenase activity; monooxygenase activity compared to wild type ([3]; GcoAET): significant reduction in the monooxygenase activity; monooxygenase activity compared to wild type ([3]; GcoAQT): complete loss in activity; substrate binding to mutants (UV-Vis) [4]: not drastically impacted by the mutations
COc1cc(C=O)cc(OC)c1O [syringaldehyde],–,341 ± 25,did not O-demethylate; also recorded: no O-demethylation,308,308 ± 27,–
COc1cccc(OC)c1O [syringol],–,16 ± 1,did not O-demethylate; also recorded: no O-demethylation,142,142 ± 15,"shift to the HS (high-spin) form using the Soret band [7]: ~ 70%; NADH consumption in reaction containing SyoA, SyoB and substrate ([6]; monitored at 340 nm): NADH was consumed; substrate consumed ([1]; over 60 min, 10 mM H2O2): ~ 65%; hydrogen peroxide driven O-demethylation by mutants compared to wild type [8]: loss of peroxygenase activity; substrate binding to mutants (UV-Vis) [9]: not drastically impacted by the mutations"

# — PMC11842817 (Nature Communications, 2025)
